MC4R antagonist: MC4R antagonists of cAMP signaling, primary screen, cell-based, TR-FRET, antagonist arm of biased-ligand search; inhibition, % at 6.5 µM; MC4R-expressing cells, MTII-stimulated cAMP, LANCE TR-FRET; hit rate 0.48% among 360,000; Melanocortin receptor 4 (Homo sapiens), P32245; AID 540295, 2011;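 active = inhibition above its plate's cutoff, the mean of tested wells on that plate plus 3 SD, cut at about 29% in these data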;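 note: 0% = Melanotan II alone and 100% = Melanotan II plus saturating MCL0020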
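Test system: U2OS cells stably expressing human melanocortin 4 receptor (MC4R); also added: Melanotan II challenge; compound: 6.5 µM single dose; timing: 30-min compound preincubation, 1-h Melanotan II challenge, 1-h detection, room temperature; signal: Eu-cAMP/anti-cAMP TR-FRET, emission 671 nm; repeats: one well per compound, no replicates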
CFTR F508del cor: F508del CFTR correction, initial screen, CFBE line, single point. CFBE cells, YFP halide quenching; stimulated with forskolin plus potentiator P3; % fluorescence drop versus neutral controls. hit rate 0.36% among 350,000. activity (quench increase), % at 7.58 µM;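 active = mean added fluorescence quench of at least 8% versus neutral control, with both replicates also reaching 8%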;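 note: cells transiently co-express mutant CFTR-F508del with the halide-sensitive YFP; corrector assay measuring rescue of mutant channel to the surface after 24 h compound exposure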
MC4R ag barr: MC4R agonists recruiting beta-arrestin, primary screen, cell-based, luminescence, agonist arm of biased-ligand search; Melanocortin receptor 4 (Homo sapiens), P32245; U2OS MC4R beta-arrestin complementation; percent of melanotan II response, DMSO zero; activation, % at 8.9 µM; hit rate 0.98% among 360,000; AID 540308, 2011;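 active = activation above a per-plate cutoff, the mean activation of sample wells on that plate plus 3 SD, cut at about 8% in these data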
SMARCA2 act: SMARCA2 (BRM) function activators, primary screen, cell-based, luminescence, high throughput; hit rate 1% among 370,000; activation, % at 9.1 µM; MG213 cells, MMTV-luciferase reporter, dexamethasone, overnight; AID 652017, 2013; in the data active = activation above about 7.8%;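 note: 0% = vehicle wells and 100% = reference activator wells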
MC4R barr conf: MC4R beta-arrestin agonists, retest, confirmation, cell-based, luminescence, U2OS; shares compounds with MC4R ag barr; U2OS MC4R beta-arrestin recruitment; scaled DMSO 0%, Melanotan II 100%; activation, % at 8.9 µM; hit rate 31% among 2,400;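 active = mean activation across replicates above the hit cutoff set in the earlier primary screen, cut at about 8% in these data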
MOR-DOR barr ag: agonists of MOR-DOR heterodimerization, counter-screen for MC4R biased agonist project, cell-based, luminescence. shares compounds with MC4R ag barr. U2OS PathHunter beta-arrestin, beta-gal luminescence; percent of deltorphin B response, DMSO zero. activation, % at 9.2 µM. hit rate 5.8% among 2,400. AID 602194, 2012;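 active = mean activation across replicates exceeds the hit threshold derived in the earlier primary screen, cut at about 18% in these data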;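 note: 100% = deltorphin B at 0.9 µM final and 0% = DMSO alone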
Target sequence (P35372 whole entry, looked up): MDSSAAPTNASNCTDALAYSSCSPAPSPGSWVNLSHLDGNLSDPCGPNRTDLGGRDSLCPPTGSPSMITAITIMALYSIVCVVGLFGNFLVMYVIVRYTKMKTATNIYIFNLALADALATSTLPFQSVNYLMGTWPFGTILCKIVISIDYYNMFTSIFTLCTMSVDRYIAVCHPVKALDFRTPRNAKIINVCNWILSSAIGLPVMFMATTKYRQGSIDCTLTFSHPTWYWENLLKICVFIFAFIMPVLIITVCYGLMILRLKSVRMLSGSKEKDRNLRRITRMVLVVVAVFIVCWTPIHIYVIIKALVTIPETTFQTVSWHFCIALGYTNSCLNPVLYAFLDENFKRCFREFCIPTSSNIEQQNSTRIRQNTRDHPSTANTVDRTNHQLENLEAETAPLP
Target sequence (P41143 whole entry, looked up): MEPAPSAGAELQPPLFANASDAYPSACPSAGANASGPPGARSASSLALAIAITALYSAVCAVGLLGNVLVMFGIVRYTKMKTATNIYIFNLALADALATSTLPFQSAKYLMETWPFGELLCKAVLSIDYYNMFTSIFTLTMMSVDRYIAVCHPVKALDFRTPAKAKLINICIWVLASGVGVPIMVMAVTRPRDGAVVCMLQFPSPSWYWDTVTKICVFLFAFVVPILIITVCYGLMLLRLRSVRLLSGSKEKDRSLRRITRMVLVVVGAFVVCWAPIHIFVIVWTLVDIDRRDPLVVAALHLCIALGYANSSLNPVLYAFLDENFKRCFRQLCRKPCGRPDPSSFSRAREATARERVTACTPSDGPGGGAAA
* hit, by the source's call. Shown are actives, neighbours in structure and some others; about 2.1% of the full set was active somewhere.

`C[C@@H]1CCCCO[C@H](CN(C)S(=O)(=O)c2ccc(Cl)cc2)[C@@H](C)CN([C@@H](C)CO)C(=O)c2cc(NC(=O)CCC(F)(F)F)ccc2O1` gave CFTR F508del cor 4.
`COc1ccc(-c2csc3nc(C)nc(N4CCCCC4)c23)cc1OC` gave MC4R antagonist 5, CFTR F508del cor -4, MC4R ag barr 9.6*, SMARCA2 act -3, MC4R barr conf -1 and MOR-DOR barr ag 4.
Screening COc1ccc(-c2cccc(C(=O)Nc3ccc(OC)c(OC)c3)c2)cc1 returned MC4R antagonist -5, MC4R ag barr 1 and SMARCA2 act -3.
`Cc1noc(C)c1NC(=O)N[C@H]1C=C[C@H](CC(=O)N2CCN(C)CC2)O[C@@H]1CO` gave CFTR F508del cor 1.
For COC(=O)c1ccccc1NC(=O)C1CC(c2ccccc2O)=NO1 (configuration not stated) the results were MC4R antagonist 6, MC4R ag barr 14*, SMARCA2 act 0, MC4R barr conf -2 and MOR-DOR barr ag 4.
C[C@@H]1CN([C@H](C)CO)C(=O)Cc2cc(NS(=O)(=O)c3ccc(F)cc3)ccc2O[C@H]1CN(C)S(=O)(=O)c1ccccc1 was read as CFTR F508del cor -2.
`COc1ccc(NC(=O)N2CC(=O)N3[C@H](CO)[C@H](c4ccc(-c5ccccc5)cc4)[C@@H]3C2)cc1` gave CFTR F508del cor -3.
Screening O=C(COC(=O)C1CCN(c2ccc(C(F)(F)F)cn2)CC1)Nc1cccc(F)c1 returned MC4R antagonist 8, CFTR F508del cor 1, MC4R ag barr 13*, SMARCA2 act -3, MC4R barr conf -2 and MOR-DOR barr ag 6.
`COc1ccccc1Nc1nc(-c2sc(N)nc2C)cs1` gave MC4R antagonist 0, CFTR F508del cor 1, MC4R ag barr 0 and SMARCA2 act -1.
For C(=N\NC1=Nc2cccc3cccc1c23)/c1ccccc1 the results were MC4R antagonist -8, MC4R ag barr 14*, SMARCA2 act 6, MC4R barr conf 1 and MOR-DOR barr ag 4.
Screening COc1cc(NC(=O)c2cc3ccccc3o2)c(OC)cc1Cl returned MC4R antagonist 3, MC4R ag barr 13*, SMARCA2 act 0, MC4R barr conf 8 and MOR-DOR barr ag 8.
`COc1ccccc1CNC(=O)Nc1nc(C(N)Cc2ccc(Cl)cc2)cs1` (configuration not stated) gave MC4R antagonist 6, CFTR F508del cor 8.3*, MC4R ag barr 25*, SMARCA2 act -2, MC4R barr conf 40* and MOR-DOR barr ag 23*.
For CC(=Nc1ccc(O)cc1)c1sc2ccccc2c1O the results were MC4R antagonist 6, MC4R ag barr -1 and SMARCA2 act 1.
Cc1ccc(NCc2nnc(SCC(=O)c3ccc4c(c3)OCCO4)o2)c(C)c1 was read as MC4R antagonist -1, CFTR F508del cor -1, MC4R ag barr 2 and SMARCA2 act -2.
For Clc1ccc(C2=Nn3c(nnc3-c3cc(-c4ccccc4)n[nH]3)SC2)cc1 the results were MC4R antagonist -5, MC4R ag barr 41*, SMARCA2 act -2, MC4R barr conf 23* and MOR-DOR barr ag 8.
`CCOCCCN(Cc1ccco1)C(=O)c1cc2c(=O)[nH]c3ccc(C)cc3c2s1` gave MC4R antagonist 3, CFTR F508del cor 2, MC4R ag barr 11*, SMARCA2 act -6, MC4R barr conf 18* and MOR-DOR barr ag 8.
`CCCNC(=O)N1CCC2(CC1)CN(C(=O)CC)[C@@H](CO)c1[nH]c3cc(OC)ccc3c12` gave CFTR F508del cor -2.
`C[C@@H]1CN([C@@H](C)CO)C(=O)c2cccc(NC(=O)c3ccncc3)c2O[C@H]1CN(C)C(=O)Nc1ccc(C(F)(F)F)cc1` gave CFTR F508del cor -4.
COc1ccc2c3c([nH]c2c1)[C@H](CO)N(C(=O)Nc1ccc(F)cc1)CC31CN(C(=O)Cc2ccncc2)C1 was read as CFTR F508del cor 1.
Screening O=S(=O)(c1ccc2nc(-c3ccccc3)[nH]c2c1)N1CCN(c2cccc(Cl)c2)CC1 returned MC4R antagonist 5, MC4R ag barr 15*, SMARCA2 act 0, MC4R barr conf 5 and MOR-DOR barr ag 8.
Screening C[C@@H]1CCCCO[C@H](CN(C)Cc2ccncc2)[C@@H](C)CN([C@H](C)CO)C(=O)c2cc(NC(=O)CCC(F)(F)F)ccc2O1 returned CFTR F508del cor 1.
Screening COc1ccc(NC(=O)Nc2ccc3c(c2)CC(=O)N([C@@H](C)CO)C[C@H](C)[C@H](CN(C)S(=O)(=O)c2ccc(F)cc2)O3)cc1 returned CFTR F508del cor 0.
`CO[C@@H]1CN(C)C(=O)c2ccc(NC(=O)c3cc(C)on3)cc2OC[C@@H](C)N(S(=O)(=O)c2cccc(C)c2)C[C@H]1C` gave CFTR F508del cor 1.
For Cc1cccc(NC(=O)c2ccccc2OCC(=O)c2ccc(F)cc2)c1 the results were MC4R antagonist 10, CFTR F508del cor 1, MC4R ag barr -1 and SMARCA2 act 0.
`O=C1CSc2ccc(C(=O)Nc3cccc(S(=O)(=O)Nc4ccc(Br)cc4)c3)cc2N1` gave MC4R antagonist 25, CFTR F508del cor 2, MC4R ag barr 11*, SMARCA2 act -4, MC4R barr conf 3 and MOR-DOR barr ag 4.
Screening N#C/C(=C\c1ccc(Sc2ccccc2)o1)c1nc2ccccc2[nH]1 returned MC4R antagonist -3, MC4R ag barr 12*, SMARCA2 act 1, MC4R barr conf 6 and MOR-DOR barr ag 8.
Screening COc1ccc2cc(CNCCOCCOCCNCc3ccc4cc(OC)ccc4c3)ccc2c1 returned MC4R antagonist 5, CFTR F508del cor 2, MC4R ag barr 17*, SMARCA2 act -9, MC4R barr conf 58* and MOR-DOR barr ag 20*.
COc1ccc(-c2cc(NC=O)c3ncc(-c4cccc(C(F)(F)F)c4)n3c2)cc1OC was read as MC4R antagonist -9, CFTR F508del cor -1, MC4R ag barr 36*, SMARCA2 act 0, MC4R barr conf 27* and MOR-DOR barr ag 6.
COc1ccc(Cl)cc1NC(=O)c1ccccc1C was read as MC4R antagonist 4, MC4R ag barr -1 and SMARCA2 act -2.
Screening COc1cccc(-c2cnc3c(NC=O)cc(-c4ccccc4)cn23)c1 returned MC4R antagonist -17, CFTR F508del cor 4, MC4R ag barr 3 and SMARCA2 act 4.
